Compound activity deposited in PubChem by The Scripps Research Institute Molecular Screening Center.
TAAR1 ag – human TAAR1 agonism; Q96RJ0; activation, % at 3 µM; CHO RD-HGA16 TAAR1, Fluo-8 calcium fluorescence; vehicle wells 0%, saturating PEA agonist 100%; 360,000 tested, 0.99% active;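 active = activation above the mean activation of all test compounds in the run plus 3 SD, cut at about 38% in these data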
Target sequence (Q96RJ0 whole entry, looked up): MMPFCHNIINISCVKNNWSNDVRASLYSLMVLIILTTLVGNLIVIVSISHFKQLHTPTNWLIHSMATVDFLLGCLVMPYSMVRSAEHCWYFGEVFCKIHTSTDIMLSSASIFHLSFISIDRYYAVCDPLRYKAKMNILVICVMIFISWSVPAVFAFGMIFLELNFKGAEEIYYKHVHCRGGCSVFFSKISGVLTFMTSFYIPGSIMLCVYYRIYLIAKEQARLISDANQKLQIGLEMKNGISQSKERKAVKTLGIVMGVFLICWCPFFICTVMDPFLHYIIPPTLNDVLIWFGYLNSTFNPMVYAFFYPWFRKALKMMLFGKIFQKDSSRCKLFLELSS
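test system = CHO RD-HGA16 cells carrying human TAAR1 plus Gα16 | schedule = 17-24 h seeding, 75 min 37 °C dye, 30 min RT | compound dosing = 3 µM single concentration | control set = DMSO and PEA EC100 | replicates = n 1 | signal = Fluo-8 fluorescence, 5 s baseline then 140 s kinetic read | measure = percent activation vs PEA EC100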
GalR3 antagonist – antagonists of human GalR3; O60755; HEK293 GalR3-CNG cAMP membrane potential fluorescence; galR3 body fused to GalR1 C-terminus; inhibition, % at 3 µM; 360,000 tested, 0.44% active;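 active = inhibition above the screen-wide average plus 3 SD, cut at about 13% in these data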;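 also: forskolin and galanin both at EC90 stimulate the cells; cAMP rise reported by CNG channel membrane potential dye signal; 0% = forskolin plus galanin with DMSO and 100% = forskolin alone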
TAAR1 antag – antagonists of human TAAR1. Q96RJ0. inhibition, % at 3 µM. 360,000 tested, 1.5% active. AID 624466. CHO RD-HGA16 TAAR1, Fluo-8 calcium fluorescence, antagonist;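 active = inhibition above a per-plate cutoff, the mean inhibition of test compounds on that plate plus 3 SD, cut at about 49% in these data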;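 also: 0% = DMSO plus EC80 beta-PEA response and 100% = DMSO alone without agonist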
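Material: RD-HGA16 CHO cells with stable hTAAR1 and Gα16; Dosing: single nominal final test compound concentration of 3 µM; Schedule: seeding 17-24 h prior, 75-min 37 °C, 30-min RT dye loading; Detection: kinetic Fluo-8 calcium fluorescence measurement; Measure: % inhibition from peak post-agonist over basal fluorescence ratio; Benchmarks: vehicle and agonist controls.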
OX1R antag-1 – blocks the human orexin 1 receptor; O43613; OX1R-expressing cells, FRET antagonist read-out; inhibition, % at 6.6 µM; 330,000 tested, 1.8% active; in the data active = inhibition mostly above about 38%, no sharp cut-off; inactive = mostly below about 40%;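 also: 0% = agonist challenge alone and 100% = reference antagonist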
OX1R antag-2 – blocks the human orexin 1 receptor. O43613. inhibition, % at 5 µM. AID 434989. 330,000 tested, 0.43% active. CHO/OX1R cells, Fluo-8 calcium fluorescence, orexin A;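 active = inhibition above its plate's threshold, mean inhibition of all tested compounds on the plate plus 3 SD, cut at about 37% in these data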;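 also: 0% = orexin A challenge wells and 100% = SB-334867-A antagonist wells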
CHO parental Ca – counter-screen: ATP calcium response change in parental CHO cells | parental CHO-K1, ATP-induced calcium, Fluo-8 fluorescence | inhibition, % at 5.6 µM | 330,000 tested, 0.63% active | AID 463079;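 active = inhibition above that plate's mean sample inhibition plus 3 SD, cut at about 26% in these data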;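 also: 0% = ATP-challenged DMSO wells and 100% = DMSO wells without ATP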
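test system = CHO parental line | reagent = ATP stimulus | measured by = intracellular calcium via Fluo-8 no-wash fluorescent dye | control set = ATP and no-ATP DMSO wells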
TAAR1 ag conf – confirmation of human TAAR1 agonists | shares compounds with TAAR1 ag | CHO RD-HGA16 TAAR1, Fluo-8 calcium fluorescence; scaled: DMSO 0%, maximal phenethylamine 100% | activation, % at 3 µM | 2,400 tested, 82% active;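 active = activation above a cutoff set at the run's mean compound activation plus 3 SD, cut at about 39% in these data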
Ga16 ag counter – nonselective agonism, TAAR1 counter-screen | 2,400 tested, 50% active | activation, % at 3 µM | shares compounds with TAAR1 ag | AID 651787 | CHO-Ga16 parental, Fluo-8 calcium fluorescence; normalized to maximal ATP response, DMSO zero;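 active = activation above the run cutoff, the mean activation over all tested wells plus 3 SD, cut at about 12% in these data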;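 also: 0% = DMSO wells and 100% = maximal ATP response on the peak over basal ratio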
TAAR1 desensitize – human TAAR1 agonist that also desensitizes the receptor; shares compounds with TAAR1 ag; CHO RD-HGA16 hTAAR1, Fluo-8 calcium, beta-PEA response inhibition; inhibition, % at 3 µM; 2,400 tested, 46% active; AID 651951;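 active = inhibition above the run cutoff, the mean inhibition of all test compounds plus 3 SD, cut at about 49% in these data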;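 also: beta-PEA stimulus applied at its EC80; loss of beta-PEA calcium signal after compound pretreatment read as receptor desensitization; 0% = DMSO with beta-PEA at EC80 and 100% = DMSO alone without agonist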
Ga16 antag count – nonselective Ga16 antagonist in TAAR1 agonist counter-screen. shares compounds with TAAR1 ag. CHO-Ga16 ATP-induced calcium, Fluo-8 fluorescence. AID 651952. inhibition, % at 3 µM. 2,400 tested, 39% active;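 active = inhibition above the plate's mean compound inhibition plus 3 SD, computed per plate, cut at about 22% in these data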;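 also: 0% = EC80 ATP with DMSO and 100% = DMSO wells without ATP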
* marks the source's active call; other numbers are inactive results. In the library only some 4.2% were active in any assay of this set; here they are far more common.

COc1ccc(CCNC2=NCCS2)cc1 was read as TAAR1 ag 58.8*, GalR3 antagonist -1.6, TAAR1 antag 15.6, OX1R antag-1 7.5, OX1R antag-2 -0.6, CHO parental Ca -3.9, TAAR1 ag conf 61.8*, Ga16 ag counter 0.1, TAAR1 desensitize 36.5 and Ga16 antag count 6.0.
COc1cc(/C=C/c2ccc3cccc(OC)c3n2)c(O)c([N+](=O)[O-])c1 was read as TAAR1 ag 6.7, GalR3 antagonist -4.0, TAAR1 antag -6.4, OX1R antag-1 11.3, OX1R antag-2 -18.5 and CHO parental Ca -4.6.
For Clc1ccc(/C=N/Nc2ncnc3ccccc23)cc1Cl the results were TAAR1 ag 44.6*, GalR3 antagonist -2.3, TAAR1 antag 14.3, OX1R antag-1 22.1, OX1R antag-2 -11.7, CHO parental Ca -19.8, TAAR1 ag conf 19.0, Ga16 ag counter 13.1*, TAAR1 desensitize 13.5 and Ga16 antag count -1.8.
Screening CCOc1ccc(-c2nc(CN(Cc3ccccc3)C[C@@H]3CCC(=O)N3)c(C)o2)cc1 returned TAAR1 ag -0.6, GalR3 antagonist -2.0, TAAR1 antag -31.2, OX1R antag-1 15.9, OX1R antag-2 -29.0 and CHO parental Ca -19.6.
Screening NC(CCc1ccccc1)c1csc(Nc2ccc(C(F)(F)F)cn2)n1 (stereo not drawn) returned TAAR1 ag 55.5*, GalR3 antagonist -4.3, TAAR1 antag 20.9, TAAR1 ag conf 39.9*, Ga16 ag counter 24.6*, TAAR1 desensitize 39.7 and Ga16 antag count 35.8*.
CC(=O)c1cccc(OCC(O)CNCC2COc3ccccc3O2)c1 (stereo not drawn) was read as TAAR1 ag 46.1*, GalR3 antagonist -11.3, TAAR1 antag 9.8, OX1R antag-1 11.4, OX1R antag-2 -28.4, CHO parental Ca -12.6, TAAR1 ag conf 69.9*, Ga16 ag counter 5.8, TAAR1 desensitize 41.8 and Ga16 antag count 16.6.
COc1cc(C(=O)NNC(=O)c2ccc3c(c2)OCCO3)cc(OC)c1OC was read as TAAR1 ag 4.0, GalR3 antagonist -3.6, TAAR1 antag -6.3, OX1R antag-1 -1.9, OX1R antag-2 -9.1 and CHO parental Ca -2.7.
For COc1ccc(CCNC(=O)C(=O)NCC2OCCN2S(=O)(=O)c2ccccc2)cc1OC (stereo not drawn) the results were TAAR1 ag 2.7, TAAR1 antag -17.1, OX1R antag-1 20.8, OX1R antag-2 -5.2 and CHO parental Ca -6.1.
For O=C(CCCn1c(=O)[nH]c2ccsc2c1=O)N1CCN(Cc2ccc3c(c2)OCO3)CC1 the results were TAAR1 ag -1.3, GalR3 antagonist -3.6, TAAR1 antag 3.7, OX1R antag-1 18.4, OX1R antag-2 -12.9 and CHO parental Ca -13.7.
`COc1ccc(C(=O)NNC(=S)NC(=O)C(C)(C)C)cc1` gave TAAR1 ag 145.2*, GalR3 antagonist -7.9, TAAR1 antag 97.8*, OX1R antag-1 5.1, OX1R antag-2 61.8*, CHO parental Ca 58.2*, TAAR1 ag conf 106.3*, Ga16 ag counter 89.5*, TAAR1 desensitize 48.2 and Ga16 antag count 44.1*.
